Measured values pooled from the literature.
Each line is one published result; the experiments were not run side by side.
Target: Tyrosine-protein kinase Fes/Fps (FES, Homo sapiens, UniProt P07332)

Compound	test	test system	conditions	endpoint	value
Cc1ccc(NC(=O)c2ccc(C)c(C(F)(F)F)c2)cc1C#Cc1nn(C2CCC(O)CC2)c2ncnc(N)c12 (stereo not shown)	cell-free assay	–	10 µM	remaining signal	34%
CCN(CC)c1ccc(C2=NNC(=O)CC2C)cc1[N+](=O)[O-] (stereo not shown)	enzyme activity, inhibitor	–	10 µM	remaining activity	103%
CC(C)(C)c1nc(-c2cccc(NS(=O)(=O)c3c(F)cccc3F)c2F)c(-c2ccnc(N)n2)s1	enzyme activity, inhibitor, radiometric	–	1 µM	remaining activity	88%
C[C@@H]1CN(c2cc(-c3n[nH]c4ccc(OC5(C)CC5)cc34)ncn2)C[C@H](C)O1	cell-free assay, competition with immobilised ligand	–	0.1 µM	remaining binding	87%
Nc1ncnc2occ(-c3ccc(NC(=O)Nc4cc(C(F)(F)F)ccc4F)cc3)c12	cell-free assay, inhibitor	–	20 µM	remaining signal	4.1%
Cc1sc(C(=O)NC2COC2)cc1-n1cc(NC(=O)Nc2c(F)cccc2Cl)cn1	enzyme activity, inhibitor	–	10 µM	remaining activity	93.7%
Cc1cnc(NC2CCOCC2)nc1-n1cnc(C(=O)NC(CN)c2cc(F)cc(Cl)c2)c1 (stereo not shown)	enzyme activity, inhibitor, radiometric	–	1 µM	remaining activity	102%
O=C(Nc1cnn(-c2csc(C(=O)NC3COC3)c2)c1)Nc1c(F)cccc1Cl	enzyme activity, inhibitor	–	5 µM	remaining activity	87.8%
COc1cc2nccc(Oc3ccc(NC(=O)c4c5n(n(-c6ccc(F)cc6)c4=O)CCCC5)cc3)c2cc1OC	enzyme activity, inhibitor	–	0.1 µM	inhibition	-3%
CCC(=O)N[C@@H]1CC[C@H](C(=O)N(C)c2ccc(-c3nc4ccccc4o3)cc2)C1	cell-free assay, competition with immobilised ligand	–	1 µM	remaining binding	96%
CNC(=O)c1cc(Oc2ccc(NC(=O)Nc3ccc(Cl)c(C(F)(F)F)c3)cc2)ccn1	cell-free assay	–	0.5 µM	remaining signal	104%
C=CC(=O)Nc1cc(Nc2nccc(Nc3cc(Cl)c(F)cc3C(C)(C)O)n2)c(OC)cc1N1CC[C@@H](N(C)C)C1	enzyme activity, inhibitor	–	1 µM	inhibition	65%
CNCc1ccc(-c2cc(-c3nc(-c4ccc(S(=O)(=O)C(C)C)cc4)cnc3N)on2)cc1	enzyme activity, inhibitor	–	2 µM	inhibition	0%
C[C@@H]1CN(c2cc(-c3nn(C)c4ccc(OC5(C)CC5)cc34)ncn2)C[C@H](C)O1	cell-free assay, competition with immobilised ligand	–	1 µM	remaining binding	93%
O=C1NC(=O)c2cc(Nc3ccc(F)cc3)c(Nc3ccc(F)cc3)cc21	cell-free assay	–	0.5 µM	remaining signal	99.5%
CN(c1ccnc(CNc2nc(Nc3ccc4c(c3)CC(=O)N4)ncc2C(F)(F)F)n1)S(C)(=O)=O	cell-free assay, competition with immobilised ligand	–	1 µM	remaining binding	74%
CNc1cc(Oc2cc(C(=O)Nc3cc(N4CCN(C)CC4)cc(C(F)(F)F)c3)ccc2C)ncn1	target engagement in cells, inhibitor, chemoproteomics	Huh-7	1 µM	inhibition	-21.4%
CC(C)(O)[C@H]1CC[C@H](Nc2ccc3ncc(-c4cccc(C(F)(F)F)c4)n3n2)CC1	enzyme activity, inhibitor	–	1 µM	remaining activity	95.4%
CC1=C(C#N)[C@@H](c2ccc3[nH]nc(C)c3c2)C(C#N)=C(c2ccc(Cl)cc2)N1	cell-free assay, competition with immobilised ligand	–	1 µM	remaining binding	100%
CCCS(=O)(=O)Nc1ccc(F)c(C(=O)c2c[nH]c3ncc(-c4ccc(Cl)cc4)cc23)c1F	enzyme activity, inhibitor	–	1 µM	inhibition	< 20%
COc1ccc2c(c1)O[C@H](c1ccc(OC)c(OC)c1)C[C@@H]2NC(=O)C1(c2ccc3c(c2)OC(F)(F)O3)CC1	cell-free assay, competition with immobilised ligand	–	1 µM	remaining binding	97%
COc1cc2ncnc(Nc3ccc(Oc4ccccc4)c(C)c3C)c2cc1OC	enzyme activity, inhibitor	–	1 µM	inhibition	7%
